Tests used:
[1] = molecular target: T1, Progesterone receptor (Rattus norvegicus) (UniProt Q63449); experiment: Relative binding affinity for progesterone receptor in a competitive radiometric binding assay relative to the affinity of R5020 as tracer
T1 sequence (whole entry): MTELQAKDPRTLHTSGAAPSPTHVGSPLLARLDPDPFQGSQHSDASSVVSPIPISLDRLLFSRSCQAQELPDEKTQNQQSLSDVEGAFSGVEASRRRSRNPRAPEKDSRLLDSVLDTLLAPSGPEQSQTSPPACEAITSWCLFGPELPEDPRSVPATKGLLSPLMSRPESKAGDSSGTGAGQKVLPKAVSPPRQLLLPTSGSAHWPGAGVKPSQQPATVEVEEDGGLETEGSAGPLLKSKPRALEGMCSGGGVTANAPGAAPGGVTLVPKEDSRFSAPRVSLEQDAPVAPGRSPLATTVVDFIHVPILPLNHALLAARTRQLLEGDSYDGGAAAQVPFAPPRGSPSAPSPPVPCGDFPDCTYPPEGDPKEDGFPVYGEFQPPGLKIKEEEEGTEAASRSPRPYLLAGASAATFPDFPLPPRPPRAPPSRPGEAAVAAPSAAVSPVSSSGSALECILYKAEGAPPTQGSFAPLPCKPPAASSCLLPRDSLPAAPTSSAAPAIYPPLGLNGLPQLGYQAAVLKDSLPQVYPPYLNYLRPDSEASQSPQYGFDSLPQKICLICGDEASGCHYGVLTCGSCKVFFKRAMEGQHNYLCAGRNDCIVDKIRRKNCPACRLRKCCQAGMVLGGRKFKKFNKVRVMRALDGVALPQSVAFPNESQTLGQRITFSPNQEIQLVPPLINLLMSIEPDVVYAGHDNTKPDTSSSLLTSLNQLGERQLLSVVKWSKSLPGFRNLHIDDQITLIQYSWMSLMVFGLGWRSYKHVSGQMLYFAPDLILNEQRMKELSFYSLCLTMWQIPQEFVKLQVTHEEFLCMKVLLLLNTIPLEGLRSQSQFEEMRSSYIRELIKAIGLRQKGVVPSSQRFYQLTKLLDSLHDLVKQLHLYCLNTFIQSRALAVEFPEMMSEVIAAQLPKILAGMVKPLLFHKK
Procedure, shortened: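 The R5020 standard is defined as 100%, and binding of other ligands is expressed as a percentage relative to it.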

[2] = molecular target: T2, Mineralocorticoid receptor (Rattus norvegicus) (UniProt P22199); experiment: Relative binding affinity for the rat kidney mineralocorticoid receptor (MR) relative to the affinity of aldosterone as tracer
T2 sequence (whole entry): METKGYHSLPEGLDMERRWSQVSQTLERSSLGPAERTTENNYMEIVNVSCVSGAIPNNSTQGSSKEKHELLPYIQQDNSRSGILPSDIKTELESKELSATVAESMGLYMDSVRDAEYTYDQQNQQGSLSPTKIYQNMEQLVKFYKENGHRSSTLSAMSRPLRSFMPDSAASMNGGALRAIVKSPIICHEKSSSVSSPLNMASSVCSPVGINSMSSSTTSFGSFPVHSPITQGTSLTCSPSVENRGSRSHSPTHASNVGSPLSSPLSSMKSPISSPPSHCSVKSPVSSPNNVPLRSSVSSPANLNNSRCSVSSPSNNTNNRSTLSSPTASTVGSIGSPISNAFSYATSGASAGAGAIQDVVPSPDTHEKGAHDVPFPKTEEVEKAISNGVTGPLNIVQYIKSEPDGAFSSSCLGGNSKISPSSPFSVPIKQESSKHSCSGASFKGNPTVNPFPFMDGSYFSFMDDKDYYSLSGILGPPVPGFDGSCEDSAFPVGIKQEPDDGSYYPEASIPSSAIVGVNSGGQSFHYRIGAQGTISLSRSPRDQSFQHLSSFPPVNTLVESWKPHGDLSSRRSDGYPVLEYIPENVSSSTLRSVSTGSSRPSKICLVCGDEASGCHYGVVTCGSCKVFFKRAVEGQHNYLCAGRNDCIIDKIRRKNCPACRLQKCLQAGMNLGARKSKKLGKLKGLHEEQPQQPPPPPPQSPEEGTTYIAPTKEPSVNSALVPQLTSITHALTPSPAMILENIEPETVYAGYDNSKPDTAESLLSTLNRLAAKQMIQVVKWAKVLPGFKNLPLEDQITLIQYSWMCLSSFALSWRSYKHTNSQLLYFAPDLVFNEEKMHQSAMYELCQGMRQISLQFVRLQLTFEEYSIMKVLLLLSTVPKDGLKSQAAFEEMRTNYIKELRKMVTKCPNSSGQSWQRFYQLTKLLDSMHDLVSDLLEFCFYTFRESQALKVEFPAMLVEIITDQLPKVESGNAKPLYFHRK

Row | SMILES | relative binding affinity (RBA) [1] | relative binding affinity (RBA) [2]
1 | CC(=O)[C@@]12OC(C)(c3c(F)c(F)c(N=[N+]=[N-])c(F)c3F)O[C@@H]1CC1C3CCC4=CC(=O)CC[C@]4(C)C3CC[C@@]12C (some centres undefined) | 14 | 0.95
2 | CC(=O)[C@@]12OC(C)(c3ccc(N)cc3)O[C@@H]1CC1C3CCC4=CC(=O)CC[C@]4(C)C3CC[C@@]12C (some centres undefined) | 0.01 | –
3 | CC(=O)[C@@]12OC(C)(c3ccc(N=[N+]=[N-])cc3)O[C@@H]1CC1C3CCC4=CC(=O)CC[C@]4(C)C3CC[C@@]12C (stereo in doubt; 7) | 0.18 | –
4 | CC(=O)[C@H]1CC[C@H]2[C@@H]3CCC4=CC(=O)CC[C@]4(C)[C@H]3CC[C@]12C | 13 | –
5 | CC(=O)[C@@]12OC(C)(c3ccc(N=[N+]=[N-])c(I)c3)O[C@@H]1CC1C3CCC4=CC(=O)CC[C@]4(C)C3CC[C@@]12C (some centres undefined) | 2.9 | –
6 | CC(=O)[C@@]12OC(C)(c3ccccc3)O[C@@H]1C[C@H]1[C@@H]3CCC4=CC(=O)CC[C@]4(C)[C@H]3CC[C@@]12C (stereo in doubt; 17) | 1.2 | –
7 | CC(=O)[C@@]12OC(C)(c3ccc(N=[N+]=[N-])cc3)O[C@@H]1CC1C3CCC4=CC(=O)CC[C@]4(C)C3CC[C@@]12C (stereo in doubt; 6) | 15 | 0.13
8 | CC(=O)[C@@]12OC(C)(c3ccc(C(=O)c4ccccc4)cc3)O[C@@H]1CC1C3CCC4=CC(=O)CC[C@]4(C)C3CC[C@@]12C (some centres undefined) | 6.6 | < 0.003
9 | CC(=O)[C@@]12OC(C)(c3ccccc3)O[C@@H]1C[C@H]1[C@@H]3CCC4=CC(=O)CC[C@]4(C)[C@H]3CC[C@@]12C (stereo in doubt; 16) | 16 | 1.6
10 | CC(=O)[C@@]12OC(C)(c3ccc(I)cc3)O[C@@H]1CC1C3CCC4=CC(=O)CC[C@]4(C)C3CC[C@@]12C (some centres undefined) | 25 | 0.13
11 | CC(=O)[C@@]12OC(C)(c3ccc(F)cc3)O[C@@H]1CC1C3CCC4=CC(=O)CC[C@]4(C)C3CC[C@@]12C (stereo in doubt; 11) | 0.56 | –
12 | CC(=O)[C@@]12OC(C)(c3ccco3)OC1CC1C3CCC4=CC(=O)CC[C@]4(C)C3CC[C@@]12C (some centres undefined) | 5.5 | –
13 | CC(=O)[C@@]12OC(C)(c3ccc(N=C=S)cc3)O[C@@H]1CC1C3CCC4=CC(=O)CC[C@]4(C)C3CC[C@@]12C (some centres undefined) | 1.3 | 0.09
14 | CC(=O)[C@@]12OC(C)(C)O[C@@H]1C[C@H]1[C@@H]3CCC4=CC(=O)CC[C@]4(C)[C@H]3CC[C@@]12C | 2 | –
15 | CC(=O)[C@@]12OC(C)(c3c(F)c(F)c(F)c(F)c3F)O[C@@H]1CC1C3CCC4=CC(=O)CC[C@]4(C)C3CC[C@@]12C (some centres undefined) | 20 | 0.65
16 | CC(=O)[C@@]12OC(C)(c3ccc(F)cc3)O[C@@H]1CC1C3CCC4=CC(=O)CC[C@]4(C)C3CC[C@@]12C (stereo in doubt; 10) | 53 | 6

From ChEMBL document CHEMBL1127017
